Source: ChEMBL document CHEMBL3272012, “5-(Tetradecyloxy)-2-furancarboxylic acid and related hypolipidemic fatty acid-like alkyloxyarylcarboxylic acids” (J Med Chem, 1977)
Blank lines part the entries; values can stand above or below the molecule they belong to.

Columns and labels:
Rattus norvegicus [1] = experiment: Hypolipidemic activity in Wistar rat assessed as reduction in plasma cholesterol level at 640 umol/kg/day administered through diet for 10 days; assay type: functional; conditions: 240 h
Summary of the method: (§1)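 Young male Wistar rats (initial weight 170-190 g), groups of six, fed compound mixed into Purina Lab Chow ad libitum for 4 or 10 days; daily dose calculated from food consumption and body weight. Bled by cardiac puncture; plasma cholesterol and triglycerides by automated procedures; percent reduction versus simultaneous untreated controls, Student's t test.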

Rattus norvegicus [2] = experiment: Hypolipidemic activity in Wistar rat assessed as reduction in plasma triglyceride level at 640 umol/kg/day administered through diet for 10 days; assay type: functional; conditions: 240 h
Rattus norvegicus [3] = experiment: Increase in liver weight in Wistar rat at 640 umol/kg/day administered through diet for 10 days; assay type: ADME, organism-based; conditions: in vivo, po, 240 h
Rattus norvegicus [4] = experiment: Increase in cholesterol level in Wistar rat liver at 640 umol/kg/day administered through diet for 10 days; assay type: ADME, organism-based; conditions: in vivo, po, 240 h
Rattus norvegicus [5] = experiment: Increase in liver weight in Wistar rat at 591 umol/kg/day administered through diet for 4 days; assay type: ADME, organism-based; conditions: in vivo, po, 96 h
Rattus norvegicus [6] = experiment: Hypolipidemic activity in Wistar rat assessed as reduction in plasma cholesterol level at 591 umol/kg/day administered through diet for 4 days; assay type: functional; conditions: 96 h; summary of the method: as §1
Rattus norvegicus [7] = experiment: Increase in cholesterol level in Wistar rat liver at 591 umol/kg/day administered through diet for 4 days; assay type: ADME, organism-based; conditions: in vivo, po, 96 h
Rattus norvegicus [8] = experiment: Hypolipidemic activity in Wistar rat assessed as reduction in plasma triglyceride level at 591 umol/kg/day administered through diet for 4 days; assay type: functional; conditions: 96 h
Rattus norvegicus [9] = experiment: Increase in liver weight in Wistar rat at 425 umol/kg/day administered through diet for 10 days; assay type: ADME, organism-based; conditions: in vivo, po, 240 h
Rattus norvegicus [10] = experiment: Hypolipidemic activity in Wistar rat assessed as reduction in plasma triglyceride level at 425 umol/kg/day administered through diet for 10 days; assay type: functional; conditions: 240 h
Rattus norvegicus [11] = experiment: Hypolipidemic activity in Wistar rat assessed as reduction in plasma cholesterol level at 425 umol/kg/day administered through diet for 10 days; assay type: functional; conditions: 240 h
Summary of the method: (§2)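 Young male Wistar rats, 170-190 g initial weight, groups of six, given compound mixed thoroughly into Purina Lab Chow ad libitum for 4 or 10 days as stated. Daily dose calculated from food consumption and body weight. Bled by cardiac puncture at end of treatment; plasma cholesterol measured by automated procedure. Expressed as percent reduction versus simultaneous untreated control group; Student's t test.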

Rattus norvegicus [12] = experiment: Increase in cholesterol level in Wistar rat liver at 425 umol/kg/day administered through diet for 10 days; assay type: ADME, organism-based; conditions: in vivo, po, 240 h
Rattus norvegicus [13] = experiment: Increase in cholesterol level in Wistar rat liver at 446 umol/kg/day administered through diet for 4 days; assay type: ADME, organism-based; conditions: in vivo, po, 96 h
Rattus norvegicus [14] = experiment: Increase in liver weight in Wistar rat at 446 umol/kg/day administered through diet for 4 days; assay type: ADME, organism-based; conditions: in vivo, po, 96 h
Rattus norvegicus [15] = experiment: Hypolipidemic activity in Wistar rat assessed as reduction in plasma triglyceride level at 446 umol/kg/day administered through diet for 4 days; assay type: functional; conditions: 96 h
Rattus norvegicus [16] = experiment: Hypolipidemic activity in Wistar rat assessed as reduction in plasma cholesterol level at 446 umol/kg/day administered through diet for 4 days; assay type: functional; conditions: 96 h; summary of the method: as §2
Rattus norvegicus [17] = experiment: Hypolipidemic activity in Wistar rat assessed as reduction in plasma triglyceride level at 571 umol/kg/day administered through diet for 10 days; assay type: functional; conditions: 240 h
Rattus norvegicus [18] = experiment: Hypolipidemic activity in Wistar rat assessed as reduction in plasma cholesterol level at 571 umol/kg/day administered through diet for 10 days; assay type: functional; conditions: 240 h; summary of the method: as §1
Rattus norvegicus [19] = experiment: Increase in cholesterol level in Wistar rat liver at 571 umol/kg/day administered through diet for 10 days; assay type: ADME, organism-based; conditions: in vivo, po, 240 h
Rattus norvegicus [20] = experiment: Increase in liver weight in Wistar rat at 571 umol/kg/day administered through diet for 10 days; assay type: ADME, organism-based; conditions: in vivo, po, 240 h
Rattus norvegicus [21] = experiment: Increase in cholesterol level in Wistar rat liver at 406 umol/kg/day administered through diet for 4 days; assay type: ADME, organism-based; conditions: in vivo, po, 96 h
Rattus norvegicus [22] = experiment: Hypolipidemic activity in Wistar rat assessed as reduction in plasma cholesterol level at 406 umol/kg/day administered through diet for 4 days; assay type: functional; conditions: 96 h
Summary of the method: (§3)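 Young male Wistar rats, 170-190 g at start, in groups of six, given compound mixed into Purina Lab Chow ad libitum for 4 or 10 days as stated. Daily dose was calculated from food consumption and body weight. Plasma was taken by cardiac puncture at the end and cholesterol measured by automated procedure. Results are % reduction versus a concurrent untreated control group, with Student's t test.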

Rattus norvegicus [23] = experiment: Increase in liver weight in Wistar rat at 406 umol/kg/day administered through diet for 4 days; assay type: ADME, organism-based; conditions: in vivo, po, 96 h
Rattus norvegicus [24] = experiment: Hypolipidemic activity in Wistar rat assessed as reduction in plasma triglyceride level at 406 umol/kg/day administered through diet for 4 days; assay type: functional; conditions: 96 h
Rattus norvegicus [25] = experiment: Increase in cholesterol level in Wistar rat liver at 385 umol/kg/day administered through diet for 4 days; assay type: ADME, organism-based; conditions: in vivo, po, 96 h
Rattus norvegicus [26] = experiment: Hypolipidemic activity in Wistar rat assessed as reduction in plasma cholesterol level at 385 umol/kg/day administered through diet for 4 days; assay type: functional; conditions: 96 h; summary of the method: as §3
Rattus norvegicus [27] = experiment: Hypolipidemic activity in Wistar rat assessed as reduction in plasma triglyceride level at 385 umol/kg/day administered through diet for 4 days; assay type: functional; conditions: 96 h
Summary of the method: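 Young male Wistar rats (170-190 g initial weight), groups of six, fed test compound mixed into Purina Lab Chow ad libitum; daily dose calculated from food consumption and body weight. Bled by cardiac puncture at end of treatment; plasma triglycerides measured by automated procedure. Results given as percent reduction versus a simultaneous untreated control group, with significance by Student's t test.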

Rattus norvegicus [28] = experiment: Increase in liver weight in Wistar rat at 385 umol/kg/day administered through diet for 4 days; assay type: ADME, organism-based; conditions: in vivo, po, 96 h
Rattus norvegicus [29] = experiment: Increase in cholesterol level in Wistar rat liver at 459 umol/kg/day administered through diet for 10 days; assay type: ADME, organism-based; conditions: in vivo, po, 240 h
Rattus norvegicus [30] = experiment: Hypolipidemic activity in Wistar rat assessed as reduction in plasma triglyceride level at 459 umol/kg/day administered through diet for 10 days; assay type: functional; conditions: 240 h
Rattus norvegicus [31] = experiment: Increase in liver weight in Wistar rat at 459 umol/kg/day administered through diet for 10 days; assay type: ADME, organism-based; conditions: in vivo, po, 240 h
Rattus norvegicus [32] = experiment: Hypolipidemic activity in Wistar rat assessed as reduction in plasma cholesterol level at 459 umol/kg/day administered through diet for 10 days; assay type: functional; conditions: 240 h; summary of the method: as §2

Activity (Rattus norvegicus [13]): 0%
Activity (Rattus norvegicus [14]): 4%
Structure (SMILES): CCCCCCCCCCCCCCOc1ccc(OCC(=O)OC)cc1
inhibition in vivo at 446 µmol/kg (Rattus norvegicus [15]): 0%
inhibition in vivo at 446 µmol/kg (Rattus norvegicus [16]): 10%

Activity (Rattus norvegicus [21]): 11%
Activity (Rattus norvegicus [23]): 17%
Structure (SMILES): CCCCCCCCCCCCCCOc1ccc(COC(C)=O)cc1
inhibition in vivo at 406 µmol/kg (Rattus norvegicus [22]): 22%
inhibition in vivo at 406 µmol/kg (Rattus norvegicus [24]): 62%

Activity (Rattus norvegicus [29]): 0%
Activity (Rattus norvegicus [31]): 0%
Structure (SMILES): CCCCCCCCCCCCCCOc1ccc(C(N)=O)cc1
inhibition in vivo at 459 µmol/kg (Rattus norvegicus [30]): 0%
inhibition in vivo at 459 µmol/kg (Rattus norvegicus [32]): 3%

Further lines, the molecule ahead of its results:

Structure (SMILES): CCCCCCCCCCc1ccc(C(=O)O)cc1
inhibition in vivo at 640 µmol/kg (Rattus norvegicus [1]): 32%
inhibition in vivo at 640 µmol/kg (Rattus norvegicus [2]): 63%
Activity (Rattus norvegicus [3]): 18%
Activity (Rattus norvegicus [4]): 43%

Structure (SMILES): CCCCCCCCOc1ccc(C(=O)O)cc1
Activity (Rattus norvegicus [5]): 0%
inhibition in vivo at 591 µmol/kg (Rattus norvegicus [6]): 8%
Activity (Rattus norvegicus [7]): 12%
inhibition in vivo at 591 µmol/kg (Rattus norvegicus [8]): 35%

Structure (SMILES): CCCCCCCCCCCCCCCCCCCc1ccc(C(=O)O)cc1
Activity (Rattus norvegicus [9]): 10%
inhibition in vivo at 425 µmol/kg (Rattus norvegicus [10]): 2%
inhibition in vivo at 425 µmol/kg (Rattus norvegicus [11]): 8%
Activity (Rattus norvegicus [12]): 0%

Structure (SMILES): CCCCCCCCCCCCCc1ccc(C(=O)O)cc1
inhibition in vivo at 571 µmol/kg (Rattus norvegicus [17]): 77%
inhibition in vivo at 571 µmol/kg (Rattus norvegicus [18]): 54%
Activity (Rattus norvegicus [19]): 61%
Activity (Rattus norvegicus [20]): 25%

Structure (SMILES): CCCCCCCCCCCCCCOc1ccc(COC(=O)OCC)cc1
Activity (Rattus norvegicus [25]): 12%
inhibition in vivo at 385 µmol/kg (Rattus norvegicus [26]): 38%
inhibition in vivo at 385 µmol/kg (Rattus norvegicus [27]): 70%
Activity (Rattus norvegicus [28]): 11%
